# Hsp70 activator: Hsp70 transcriptional activators, primary screen, cell-based, HeLa, Hsp70 promoter luciferase, luminescence, 10 µM; activation, % at 10 µM; HeLa Hsp70 promoter luciferase reporter; scaled: vehicle 0, proteasome-inhibitor control 100%; AID 1203, 2008; actives 0.04% (n = 200,000);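 active = activation above the mean across all tested compounds plus 3 SD, cutoff set per campaign, cut at about 5.5% in these data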;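 note: 100% = MG132 at 30 µM as the positive control and 0% = DMSO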
# HSF1 activator: HSF-1 activators, primary screen, NIH3T3-HGL cells, MG132 stress, luminescence, single point; NIH3T3-HGL HSF-1 luciferase reporter, 8 h; 100% = twice DMSO control signal; activation, % at 9 µM; actives 1.7% (n = 300,000);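 active = mean replicate activation of at least 50% with a set share of replicates each reaching 50%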;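 note: 0% = median of the neutral control wells and 100% = twice that signal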
# Lmaj promast: Leishmania major promastigote growth inhibition, primary screen; inhibition, % at 10 µM; AID 1063, 2008; Leishmania major promastigotes, resazurin fluorescence viability; actives 9% (n = 200,000); in the data active = inhibition above about 50%;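 note: promastigotes grown with compound for 44 hours at 28 °C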
# HSF1 inh: HSF1 inhibitors in luciferase reporter cells, primary screen, cell-based, NIH3T3, luminescence; activity change, negative = inhibition, % at 7.5 µM (by protocol); NIH3T3-HGL HSE-luciferase, MG132-induced, luminescence 8 h; active compounds read low; actives 0.77% (n = 300,000); AID 2098, 2009;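 active = more than half of replicate wells show activity change below -50%, luminescence cut by over half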;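 note: luciferase reports HSF-1 transcriptional activity via heat shock element; 0% = median of DMSO wells and -100% = zero luminescence signal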
# T cruzi repl: inhibitors of intracellular T. cruzi growth, primary screen, luminescence, NIH3T3 host cells. inhibition, % (concentration not given with the values). actives 1.4% (n = 300,000). AID 1885, 2009. T. cruzi beta-gal in NIH3T3, 90 h;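 active = mean inhibition across valid replicates above about 55%, limit read from the data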;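 note: signal also drops with host cell toxicity which is not excluded here; 0% = plate median of DMSO wells and 100% = zero luminescence signal; higher percent means less beta-gal luminescence so fewer parasites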
#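 System – NIH/3T3 host cells with β-galactosidase reporter T. cruzi · Doses – single 50 nL compound addition per well in DMSO · Reagent – 5000 T. cruzi trypomastigotes/well · Medium – Low-serum DMEM with 2% FBS · Timing – ≥90 h infection period, 3 h prior cell attachment · Evaluation – parasite load inhibition, % · Technique – GalScreen luminescence, 60 min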
# Numbers without * were called inactive; ? = inconclusive; . = not tested or not shown. This excerpt belongs to a sample that is enriched for hits.
SMILES,Hsp70 activator,HSF1 activator,Lmaj promast,HSF1 inh,T cruzi repl
CC(Oc1ccc2c3c(c(=O)oc2c1)CCC3)C(=O)NCC1CCC(C(=O)O)CC1 (stereo not given),.,1,.,-2,-16
Cc1ccc(C)c(N(CC(=O)NC2CCCC2)S(=O)(=O)c2ccccc2)c1,.,8,.,3,5
CCN(CC)CCCCCOc1ccccc1OC,1,-11,37,2,7
COc1ccc(CN2CCN(c3ccccc3OC)CC2)cc1OC,.,-13,.,-3,-9
Cc1noc(C)c1CSCC(=O)N(C)CC(=O)Nc1ccccc1Cl,.,-16,.,-1,5
O=C(Nc1ccc2oc(-c3ccccc3Cl)nc2c1)c1ncn[nH]1,1,17,94*,21,-8
Cc1cc(N2CCN(C)CC2)nc2ccc(NC(=O)CCC(=O)NCCC3=CCCCC3)cc12,0,.,100*,.,.
Cc1ccc(C2=Nc3ccccc3N=C(C(Cl)Cl)C2)cc1,0,93*,8,47,11
Cc1cc(C)nc(NS(=O)(=O)c2ccc(NC(=O)Cc3ccccc3F)cc2)n1,.,-16,.,-9,-11
CCN1CCN(CCCOc2ccc(-c3ccccc3)cc2)CC1,0,0,98*,-4,72*
Cc1ccc(N/C(SCc2ccccc2C)=C(/C#N)C(=O)NCc2ccco2)cc1C,0,12,13,11,60*
CC(=O)N(/N=C/c1ccc([N+](=O)[O-])o1)c1nc2ccccc2c(=O)n1-c1ccccc1,.,5,.,-10,36
COc1ccc2cc(C(=O)NCc3ccco3)c(=Nc3ccc(C(=O)O)cc3)oc2c1,0,-64,-6,-63*,8
c1ccc(-c2nc(NCC3CCCO3)c3oc4ccccc4c3n2)cc1 (stereo not given),0,9,55*,9,40
COc1ccc(OC)c(NC(=O)CN(C)CC(=O)Nc2ccccc2Br)c1,0,-13,-2,-2,10
CCOC(=O)N1CCN(C(=O)c2ccc3nc(N4CCCCC4)sc3c2)CC1,0,-3,3,0,3
Cc1ccn(S(=O)(=O)c2ccc(C(C)(C)C)cc2)n1,0,9,71*,-3,3
C=C(C)CSc1nc2sc3c(c2c(=O)n1-c1ccccc1)CCN(C)C3,.,-6,.,-3,55*
O=C(OCC(=O)N1CCCc2ccccc21)c1cc(Cl)ccc1O,.,4,.,2,-9
CCCn1c(SCC(=O)Nc2cccc(S(=O)(=O)N(C)C)c2)nc2ccccc2c1=O,.,-1,.,-1,9
O=C(COC(=O)C12CC3CC(CC(C3)C1)C2)Nc1ccccc1F,0,10,-5,4,0
Cc1ccccc1Nc1nc(N)c2ccccc2n1,0,.,96*,.,28
O=C(Oc1ccccc1/C=C\C(=O)c1cc2ccccc2o1)c1ccccc1,0,366*,92*,289,1
Cc1ccc(N(CC(=O)NCCSCc2ccco2)S(=O)(=O)c2ccc(F)cc2)cc1,0,8,69*,11,12
O=C(CCCN1C(=O)C(c2ccccc2)Oc2cccnc21)NCCc1ccc(Cl)cc1 (stereo not given),.,12,.,13,15
SMILES,Hsp70 activator,HSF1 activator,Lmaj promast,HSF1 inh,T cruzi repl
Cc1cc(C)nc(-n2nc(C)cc2Nc2ccccc2)n1,0,3,52*,-5,7
CCN1CCN(Cc2cccc(Oc3ccc(Cl)cc3)c2)CC1,-1,-5,96*,5,?
COc1ccc(NC(=O)CSc2nnc(-c3cccnc3)s2)cc1,.,-17,.,-4,-1
COc1ccc(S(=O)(=O)N2CC(O)CC2C(=O)Nc2cccnc2)cc1 (stereo not given),.,23,.,3,-18
CCOC(=O)C1(CCOc2ccccc2)CCN(Cc2cccn2-c2cccnc2)CC1,0,34,35,11,60*
CN(C)CC/C=C1\c2ccccc2COc2ccccc21,0,7,100*,2,9
COc1ccc(CC(C)N2CCN(Cc3ccccc3)CC2)c(OC)c1 (stereo not given),0,-12,95*,-14,61*
CCN(Cc1ccncc1)C(=O)c1cc(Br)cc(Br)c1O,0,51*,0,11,-16
COC(=O)c1ccc(C(=O)OC)c(NC(=O)COC(=O)C2CC2C)c1 (stereo not given),0,10,76*,5,-19
O=C(CCN1CCN(c2ccccc2F)CC1)c1ccc(Br)cc1,0,-17,83*,-2,-5
CS(=O)(=O)Nc1cc2c3c(c1)CCC(=O)N3CCC2,.,13,.,0,-21
O=C(O)c1ccc(/C=C/c2nc3sc4c(c3c(=O)[nH]2)CCC4)cc1,0,3,-11,-4,-15
Cc1ccc(N2CCN(CCc3nc4cc(NC(=O)c5ccco5)ccc4n3C)CC2)cc1,0,69*,28,25,-8
COc1ccc(CN2CCNC(=O)C2CC(=O)NCCC2=CCCCC2)c(F)c1 (stereo not given),.,-6,.,-2,17
OC(COc1c(Cl)cc(Cl)cc1Cl)CN1CCCCC1 (stereo not given),0,9,97*,-5,25
COc1cccc(/C=C(/C(=O)OCC(=O)NC2CCCC(C)C2C)c2ccccc2)c1 (stereo not given),0,5,96*,-10,3
CCOCCCN(Cc1ccco1)C(=O)c1cc2c(=O)[nH]c3ccc(C)cc3c2s1,0,11,73*,5,25
CCN(CC(=O)NCc1ccc(F)cc1)CC(=O)NC1CCCC1,.,-14,.,-2,4
CCCSc1nc(C)cc(C)c1S(=O)(=O)c1ccccc1C,0,-6,94*,3,7
CCNC(=O)NC(=O)C(C)N1C(=O)NC(c2ccccc2)(c2ccccc2)C1=O (stereo not given),.,1,.,-2,-2
COC(=O)C1=C(C)N(Cc2ccc(C)cc2)C(=O)/C1=C\c1cc(OC)c(OC)c(OC)c1,0,98*,46,72,-10
CC(=O)c1cccc(N(CC(=O)Nc2ccccc2F)S(C)(=O)=O)c1,0,13,-3,2,-15
CC(C)n1c(SCC(=O)Nc2ccc(N3CCOCC3)cc2)nnc1-c1ccco1,.,9,.,0,-18

# Screens (PubChem)
